Measurements as given in publication PMC10120002 (Proceedings of the National Academy of Sciences of the …, 2023).
Ends that are not written are not given here.

Target: recombinant Cdk5/p25 complex (Homo sapiens, UniProt Q00535+Q15078)
Assay: IP-linked Cdk5 kinase assay, recombinant Cdk5/p25, histone H1
Format: biochemical
Conditions: recombinant Cdk5/p25, overnight incubation, vs solvent control
Summary of the method: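 Recombinant Cdk5/p25 complex incubated overnight with test peptide or solvent control, then immunoprecipitated with anti-Cdk5 antibody overnight at 4 °C. The immunocomplex was used for a kinase reaction with histone H1 as substrate and ³²P label, resolved on 12% SDS-PAGE, dried, and exposed to film for several hours. ³²P-histone H1 band intensity was quantified, with Coomassie staining as loading check. Six replicates from two independent experiments.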

Sequence of recombinant Cdk5/p25 complex (Q00535 whole entry): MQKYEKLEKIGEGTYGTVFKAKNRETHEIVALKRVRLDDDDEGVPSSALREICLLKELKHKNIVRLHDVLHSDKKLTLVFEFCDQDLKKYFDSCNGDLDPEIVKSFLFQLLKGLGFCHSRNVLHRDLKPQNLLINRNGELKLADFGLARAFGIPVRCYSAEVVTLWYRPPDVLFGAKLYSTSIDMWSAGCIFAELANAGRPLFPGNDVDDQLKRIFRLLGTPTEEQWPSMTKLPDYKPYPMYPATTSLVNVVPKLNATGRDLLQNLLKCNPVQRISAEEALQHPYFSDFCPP
Sequence of recombinant Cdk5/p25 complex (Q15078 99-307 limits assumed): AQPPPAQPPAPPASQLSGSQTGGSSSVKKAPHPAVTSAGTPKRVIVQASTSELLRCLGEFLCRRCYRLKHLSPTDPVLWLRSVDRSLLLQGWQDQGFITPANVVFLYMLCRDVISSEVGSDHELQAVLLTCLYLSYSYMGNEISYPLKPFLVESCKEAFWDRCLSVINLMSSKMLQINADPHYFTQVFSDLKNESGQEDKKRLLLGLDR

Sequence: ARAFGIPVRCYS [Cdk5i]
- reduction of histone H1 phosphorylation by Cdk5/p25: ~ 22%
